Compound activity: PubChem BioAssay, Johns Hopkins Ion Channel Center
Only some compounds are listed: those with a hit (about 3.1% of all), similar ones and a draw of the others.
hERG rescue – hERG rescue from dofetilide block, primary screen, cell-based, CHO-hERG, FluxOR thallium flux, dofetilide IC70. dofetilide IC70 present. activation (rescue from dofetilide block), less the hit threshold, % at 10 µM. actives 0.51% (n = 310,000). AID 1511, 2009;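 active = activation above the mean of controls blocked by dofetilide plus 5 SD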;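 note: thallium influx through hERG after potassium depolarization seen as dye fluorescence rise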
KCNK3 inh – human KCNK3 channel inhibitors, primary screen, CHO cells, FluxOR thallium flux, B-score; Potassium channel subfamily K member 3 (Homo sapiens), O14649; FluxOR fluorescence; stronger effect = lower value; B-score at 10 µM; actives 0.84% (n = 340,000);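 active = B-score under library mean minus 4 SD, starting fluorescence ratio at most library mean plus 5 SD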;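 note: more negative B-score means stronger inhibition of thallium flux through KCNK3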
Target sequence (O14649 whole entry, looked up): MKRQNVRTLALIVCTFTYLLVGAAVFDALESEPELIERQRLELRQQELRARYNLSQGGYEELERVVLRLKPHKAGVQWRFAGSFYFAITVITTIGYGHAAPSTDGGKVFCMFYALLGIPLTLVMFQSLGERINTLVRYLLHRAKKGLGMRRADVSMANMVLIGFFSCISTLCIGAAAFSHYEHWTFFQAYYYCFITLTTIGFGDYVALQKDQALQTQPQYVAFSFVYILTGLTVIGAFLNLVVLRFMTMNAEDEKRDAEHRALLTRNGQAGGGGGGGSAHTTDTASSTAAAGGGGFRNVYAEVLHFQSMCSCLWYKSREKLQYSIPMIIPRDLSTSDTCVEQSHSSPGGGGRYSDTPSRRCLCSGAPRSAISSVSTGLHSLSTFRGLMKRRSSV
KCNQ1 inh – inhibitors of human KCNQ1 channel, primary screen, cell-based, thallium flux, high-throughput. actives 1.3% (n = 310,000). B-score at 10 µM. AID 2642, 2010. CHO-K1 KCNQ1, FluxOR thallium flux fluorescence; stronger effect = higher value;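 active = compounds whose thallium flux B-score, printed positive for inhibition, exceeds three library SD while starting fluorescence stays within three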;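 note: channel opened by potassium depolarization with thallium stimulus after 20 min compound exposure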
KCNQ1 pot – potentiators or activators of KCNQ1 channel, primary screen, cell-based, thallium flux, high-throughput. Potassium voltage-gated channel subfamily KQT member 1 (Homo sapiens), P51787. CHO-K1 KCNQ1, thallium flux FluxOR fluorescence; stronger effect = higher value. B-score at 10 µM. actives 0.35% (n = 310,000). AID 2648, 2010;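 active = fluorescence ratio B-score, a plate-corrected score, at least three library SD, with initial intensity B-score within 5 SD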
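Assay system: CHO-K1 cells stably expressing KCNQ1. Medium: assay buffer for compound exposure, DMSO matched across wells. Timing: 37 °C overnight plating, 90-min dark dye load, 20-min compound pretreatment. Signal: kinetic FluxOR fluorescence, 10 s baseline plus 110 s post-stimulus.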
KCNK9 block – KCNK9 potassium channel inhibitors, primary screen, HEK293 cells, thallium flux; B-score at 10 µM; Potassium channel subfamily K member 9 (Homo sapiens), Q9NPC2; FluxOR thallium flux fluorescence; stronger effect = lower value; actives 1.2% (n = 310,000);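 active = ratio B-score over 3 SD below the library mean, with starting fluorescence within 5 SD of its mean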;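 note: negative B-score means less thallium flux so channel inhibition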
Numbers stand for hits; - = inactive; . = not tested or not shown.

SMILES	hERG rescue	KCNK3 inh	KCNQ1 inh	KCNQ1 pot	KCNK9 block
O=P(Cc1ccccc1)(c1ccccc1)c1ccccc1	-	-	-	-	-
O=C(CC(=O)c1ccccc1O)c1cccc(F)c1	-	-	-	37	-
O=C(CNC(=O)C12CC3CC(CC(C3)C1)C2)OCc1cc(=O)n2cc(Br)ccc2n1	6.1	-	-	-	-
CC(NCC(O)COCCC12CC3CC(CC(C3)C1)C2)c1ccccc1 (stereo unspecified)	-	-	8	-	-
O=C(Nc1ccc2[nH]c(=S)sc2c1)c1ccccc1	-	-	-	12	-
CCOc1ccccc1NC(=O)C(=O)CC(=O)c1cccc(OC)c1	12	-	-	16	-
CCCCC(CC)C(=O)Nc1ccc(C#N)cc1 (stereo unspecified)	-	-	-	-	-
COc1ccc(NC(=S)NC(=O)c2ccc(Br)o2)cc1	9.4	-	-	17	-
COCCCN(C(=O)c1cc(C)oc1C)c1c(N)n(CC(C)C)c(=O)[nH]c1=O	.	-	.	.	.
C[C@H](CO)N1C[C@H](C)[C@@H](CN(C)S(=O)(=O)c2cn(C)cn2)Oc2c(NS(=O)(=O)c3ccccc3)cccc2C1=O	.	-	.	.	.
O=C(COC(=O)c1ccccc1C(=O)c1ccc(Cl)cc1)NCC1CCCO1 (stereo unspecified)	-	-	-	-	-
CC(=O)c1sc(NC(=O)c2cnc(Cl)c(Cl)c2)nc1C	-	-	9	-	-
O=C(COC(=O)CCCc1nc2ccccc2s1)NC(=O)NCc1ccco1	6.4	-	-	-	-
CC1(CCc2ccccc2)NC(=S)N(c2ccc(Cl)cc2)N1 (stereo unspecified)	-	-	-	-	-
CCOc1ccc(S(=O)(=O)N2CCCCC2)cc1NC(=O)CCNC(=O)c1ccco1	.	-	.	.	.
COc1ccccc1NS(=O)(=O)c1ccc(C(=O)NCC(c2ccc(F)cc2)N2CCOCC2)cc1 (stereo unspecified)	.	-	.	.	.
Cc1ccc(C)c(N2CCN(c3ncccc3[N+](=O)[O-])CC2)c1	-	-	-	-	-6.6
O=C(NC(=S)Nc1ccccc1N1CCCC1)c1cccs1	-	-	-	17	-
CCOC(=O)C1=C(c2ccccc2)c2ccc(OC)cc2N(S(=O)(=O)C(F)(F)F)C1C(=O)OCC (stereo unspecified)	.	-	.	.	.
Cc1cc(NC(=O)c2cccs2)cc(-c2nc3ncccc3o2)c1O	-	-	-	-	-8
CCC(=O)N1c2ccc(S(=O)(=O)N3CCOCC3)cc2CC1C (stereo unspecified)	-	-	-	-	-
O=C(NCc1ccco1)c1ccc2c(c1)N(Cc1ccc(Cl)cc1)CCS2	-	-	-	-	-6.8
C/C(=C/CCC(C)[C@H]1CC[C@@]2(C)C3=C(CC[C@]12C)[C@@]1(C)CCC(=O)C(C)(C)[C@@H]1CC3)C(=O)O (stereo partly specified)	39.1	-	-	26	-
Cc1ccsc1/C=N/Nc1ncc(Cl)cc1Cl	-	-	6	-	-
Cc1cc(OC(C)C(=O)NCc2cccnc2)c2c(C)cc(=O)oc2c1 (stereo unspecified)	-	-	-	-	-
SMILES	hERG rescue	KCNK3 inh	KCNQ1 inh	KCNQ1 pot	KCNK9 block
Cc1onc(-c2c(Cl)cccc2Cl)c1C(=O)Nc1nccs1	-	-	-	-	-
O=c1c(-c2cccc3ccccc23)[n+]([O-])c2ccccc2n1O	9.5	-	-	-	-
CC(C)NC(=O)C(=O)NCCC1CCCCN1S(=O)(=O)c1cccs1 (stereo unspecified)	-	-	-	-	-
CCC1C/C(=C\c2cc(OC)c(OC)cc2OC)C(=O)/C(=C/c2cc(OC)c(OC)cc2OC)C1 (stereo unspecified)	-	-10.8	7	-	-
COc1ccc(NC(C)=O)cc1NC(=O)c1cccc(S(=O)(=O)N2CCc3ccccc32)c1	.	-	.	.	.
O=C(NNC(=S)NC(=O)c1ccco1)c1ccc(F)cc1	-	-	-	-	-
CCOc1cc(/C=C(\C#N)C(=O)Nc2cccc(C(=O)O)c2)ccc1OCc1ccccc1Cl	-	-	6	-	-
COC(=O)c1cc(-c2ccc(S(=O)(=O)N3CCCC3)cc2)c(C(F)(F)F)s1	-	-	-	-	-
C=C1C(=O)OC2C=C(CO)C3OC3C3OC3(C)CC(OC(=O)/C(=C/C)COC(C)=O)C12 (stereo unspecified)	.	-	.	.	.
CC(=NC1CCCC1)c1c(C)[nH]n(-c2nc3ccccc3s2)c1=O	6.2	-	-	-	-
CCN(CC)S(=O)(=O)c1ccc(N2CCCCC2)c(NC(=O)/C=C/c2cc(OC)c(OC)c(OC)c2)c1	-	-	-	-	-6.9
S=C(Nc1ccccc1)Nc1cc(Cl)ccc1Oc1ccccc1	-	-	9	-	-
CCOC(=O)c1c(C)n(-c2ccc(C)cc2)c2c(C(C(C)=O)C(=O)O)c(Br)c(O)c(O)c12 (stereo unspecified)	-	-	-	-	-
Cc1nc(-c2ccccn2)sc1C(=O)Nc1ccc(Cl)c(Cl)c1	-	-	-	-	-
O=C(Nc1ccc2[nH]c(=S)sc2c1)Nc1ccccc1F	11	-	-	15	-
CCC1CCCCN1C(=S)NC(=O)c1ccc([N+](=O)[O-])cc1 (stereo unspecified)	16	-	-	18	-
COc1cc(/C=N/NC(=O)C23CC4CC(CC(C4)C2)C3)cc(Br)c1O	-	-	-	-	-
CCOC(=O)N1CCN(Cc2nc3ccc([N+](=O)[O-])cc3c(=O)n2-c2ccccc2F)CC1	-	-	-	-	-
Cc1cc(-c2nc3cc(F)ccc3s2)ccc1N	.	-	.	.	.
CCC1(c2ccc(Cl)cc2)NC(=S)N(c2ccc(C)c(C)c2)N1 (stereo unspecified)	68	-	-	103	-
CC(C)(C)C(=O)Nc1cccc(OC(F)(F)C(F)Cl)c1 (stereo unspecified)	-	-	-	-	-7
O=C(c1ccccc1Cl)N1CCN(Cc2ccc3c(c2)OCO3)CC1	-	-	-	-	-7
CC1(C)CC(N2CCN(CCO)CC2)=CC(=S)N1	-	-	-	10	-
COC(=O)c1ccccc1S(=O)(=O)N1CCn2cccc2C1C (stereo unspecified)	35	-	-	-	-
Cc1ccc(N(CC(=O)NCc2ccc3c(c2)OCO3)C(=O)c2csnn2)cc1	-	-	-	-	-
C=CCOc1ccc(CN(C)C(=O)c2ccc(CNS(=O)(=O)c3ccc(C)c(C)c3)cc2)cc1	.	-	.	.	.
CCOC(=O)C1C(=O)C=C(c2ccc([N+](=O)[O-])cc2)CC1c1ccccc1 (stereo unspecified)	-	-	6	-	-
C[N+](C)(C)CC/C=C1/c2ccccc2CSc2ccccc21	-	-	-	-	-
